In ChEMBL document CHEMBL1649585, “Role of the Mycobacterium tuberculosis P55 efflux pump in intrinsic drug resistance, oxidative stress responses, and growth” (2009):
Converted amounts (≈) assume the structure as drawn. The source made the active and inactive calls. The rule behind the calls is not given here. Where a SMILES comes first, the peptide text is derived from it. Bridges are numbered along the chain shown (N, C = ends). [ ]: non-standard residue; d: D form. The star is where a group is joined. Ileψ(thiazoline)Cys = CC[C@H](C)[C@H](N)C1=N[C@H](C(=O)*)CS1; dOrn = NCCC[C@@H](N)C(=O)O

Legend:
[1] = tested on: Mycobacterium tuberculosis variant bovis BCG; assay: Antimicrobial activity against Mycobacterium bovis BCG KOP55 harboring inactivated p55 gene at 5 umol after 14 days by disk diffusion method; format: functional
In short: (§1)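 Disc assay on Middlebrook 7H10 agar: lawn spread from a suspension of 10^6 cells/ml, discs carrying the redox compound placed on the lawn, halos recorded after 14 days at 37°C.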

[2] = tested on: Mycobacterium tuberculosis variant bovis BCG; assay: Antimicrobial activity against Mycobacterium bovis BCG P55 at 5 umol after 14 days by disk diffusion method; format: functional; in short: as §1
[3] = tested on: Mycobacterium tuberculosis variant bovis BCG; assay: Antimicrobial activity against Mycobacterium bovis BCG KOP55 harboring inactivated p55 gene by resazurine microtiter assay in presence of 1 mg/liter CCCP; format: functional; conditions: KOP55, Urine
In short: (§2)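 Resazurin microdilution MIC (serial twofold dilutions, 8 days at 37°C plus 2 days after resazurin) run with a fixed subinhibitory level of efflux pump inhibitor (valinomycin, reserpine or CCCP) present throughout. Triplicate, repeated at least three times.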

[4] = tested on: Mycobacterium tuberculosis variant bovis BCG; assay: Antimicrobial activity against Mycobacterium bovis BCG KOP55 harboring pPAZ23 carrying p27-p55 operon by resazurine microtiter assay; format: functional; conditions: KOP55, Urine
In short: (§3)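 Resazurin microdilution in liquid medium: serial twofold compound dilutions, plates incubated 8 days at 37°C, then 2 more days after adding resazurin. MIC read from the indicator. Run in triplicate and repeated at least three times.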

[5] = tested on: Mycobacterium tuberculosis variant bovis BCG; assay: Antimicrobial activity against Mycobacterium bovis BCG KOP55 harboring inactivated p55 gene by resazurine microtiter assay; format: functional; conditions: KOP55, Urine; in short: as §3
[6] = tested on: Mycobacterium tuberculosis variant bovis BCG; assay: Antimicrobial activity against Mycobacterium bovis BCG KOP55 harboring pPAZ23 carrying p27-p55 operon by resazurine microtiter assay in presence of 1 mg/liter CCCP; format: functional; conditions: KOP55, Urine; in short: as §2
[7] = tested on: Mycobacterium tuberculosis variant bovis BCG; assay: Antimicrobial activity against Mycobacterium bovis BCG KOP55 harboring inactivated p55 gene by twofold dilution method; format: functional
In short: (§4)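 Agar MIC: log-phase cultures diluted to 10^5 cells/ml, 10 µl spotted onto Middlebrook 7H10 plates with serial twofold antibiotic dilutions. Visible growth scored after 21 days at 37°C. Triplicate, repeated at least three times.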

[8] = tested on: Mycobacterium tuberculosis variant bovis BCG; assay: Antimicrobial activity against Mycobacterium bovis BCG KOP55 harboring pPAZ23 carrying p27-p55 operon by twofold dilution method; format: functional; in short: as §4
[9] = tested on: Mycobacterium tuberculosis variant bovis BCG; assay: Effect on intracellular redox potential in Mycobacterium bovis BCG KOP55 harboring pPAZ23 carrying p27-p55 operon assessed as accumulation of formazan at 5 mg/liter after 1 hr by MTT assay; format: functional, organism-based
In short: (§5)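 MTT reduction as an index of intracellular redox potential: cultures at OD600 0.2 treated with drug or solvent for 1 h at 37°C in quadruplicate wells, MTT (2 mg/ml stock) added, 3 h further incubation. Formazan solubilised with 10% SDS, 30 min shaking, absorbance at 600 nm. Repeated at least three independent times.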

[10] = tested on: Mycobacterium tuberculosis variant bovis BCG; assay: Decrease in intracellular redox potential in Mycobacterium bovis BCG KOP55 harboring inactivated p55 gene assessed as decreased accumulation of formazan at 5 mg/liter after 1 hr by MTT assay; format: functional; parameters: scale not given: the % may be the effect or the level left; in short: as §5
[11] = tested on: Mycobacterium tuberculosis variant bovis BCG; assay: Decrease in intracellular redox potential in Mycobacterium bovis BCG KOP55 harboring inactivated p55 gene assessed as decreased accumulation of formazan at 256 mg/liter after 1 hr by MTT assay; format: functional; parameters: scale not given: the % may be the effect or the level left; in short: as §5
[12] = tested on: Mycobacterium tuberculosis variant bovis BCG; assay: Effect on intracellular redox potential in Mycobacterium bovis BCG KOP55 harboring pPAZ23 carrying p27-p55 operon assessed as accumulation of formazan at 256 mg/liter after 1 hr by MTT assay; format: functional, organism-based; in short: as §5
[13] = tested on: Mycobacterium tuberculosis variant bovis BCG; assay: Antimicrobial activity against Mycobacterium bovis BCG P55 at 0.125 umol after 14 days by disk diffusion method; format: functional; in short: as §1
[14] = tested on: Mycobacterium tuberculosis variant bovis BCG; assay: Antimicrobial activity against Mycobacterium bovis BCG KOP55 harboring inactivated p55 gene at 0.125 umol after 14 days by disk diffusion method; format: functional; in short: as §1
[15] = tested on: Mycobacterium tuberculosis variant bovis BCG; assay: Increase in intracellular redox potential in Mycobacterium bovis BCG KOP55 harboring pPAZ23 carrying p27-p55 operon assessed as increased accumulation of formazan at 64 mg/liter after 1 hr by MTT assay; format: functional; in short: as §5
[16] = tested on: Mycobacterium tuberculosis variant bovis BCG; assay: Increase in intracellular redox potential in Mycobacterium bovis BCG KOP55 harboring inactivated p55 gene assessed as increased accumulation of formazan at 64 mg/liter after 1 hr by MTT assay; format: functional; in short: as §5
[17] = tested on: Mycobacterium tuberculosis variant bovis BCG; assay: Antimicrobial activity against Mycobacterium bovis BCG P55 by resazurine microtiter assay; format: functional; conditions: P55, Urine; in short: as §3
[18] = tested on: Mycobacterium tuberculosis variant bovis BCG; assay: Antimicrobial activity against Mycobacterium bovis BCG KOP55 harboring inactivated p55 gene by resazurine microtiter assay in presence of 0.5 mg/liter reserpine; format: functional; conditions: KOP55, Urine; in short: as §2
[19] = tested on: Mycobacterium tuberculosis variant bovis BCG; assay: Antimicrobial activity against Mycobacterium bovis BCG KOP55 harboring inactivated p55 gene by resazurine microtiter assay in presence of 0.1 mg/liter valinomycin; format: functional; conditions: KOP55, Urine; in short: as §2
[20] = tested on: Mycobacterium tuberculosis variant bovis BCG; assay: Antimicrobial activity against Mycobacterium bovis BCG KOP55 harboring pPAZ23 carrying p27-p55 operon by resazurine microtiter assay in presence of 0.1 mg/liter valinomycin; format: functional; conditions: KOP55, Urine; in short: as §2
[21] = tested on: Mycobacterium tuberculosis variant bovis BCG; assay: Antimicrobial activity against Mycobacterium bovis BCG KOP55 harboring pPAZ23 carrying p27-p55 operon by resazurine microtiter assay in presence of 0.5 mg/liter reserpine; format: functional; conditions: KOP55, Urine; in short: as §2

`OC(CS)C(O)CS` (racemic) [DL-DITHIOTHREITOL] was tested, and the “inhibition zone (IZ)” value [1] was 30 mm and the “inhibition zone (IZ)” value [2] was 0 mm.

Work on `CC[C@H](C)[C@H](N)C1=N[C@H](C(=O)N[C@@H](CC(C)C)C(=O)N[C@H](CCC(=O)O)C(=O)N[C@H](C(=O)N[C@H]2CCCCNC(=O)[C@H](CC(N)=O)NC(=O)[C@@H](CC(=O)O)NC(=O)[C@H](Cc3cnc[nH]3)NC(=O)[C@@H](Cc3ccccc3)NC(=O)[C@H]([C@@H](C)CC)NC(=O)[C@@H](CCCN)NC2=O)[C@@H](C)CC)CS1` [BACITRACIN] ({Ileψ(thiazoline)Cys}-L[dE]IK[dOrn]I[dF]H[dD]N; lactam 4-C) yielded an MIC [3] of 16 µg/mL, an MIC [4] greater than 256 µg/mL and an MIC [5] of 16 µg/mL. The MIC [6] was greater than 256 µg/mL.

For `N#CC(C#N)=NNc1cccc(Cl)c1` [CARBONYL CYANIDE M-CHLOROPHENYLHYDRAZONE], the MIC [5] was 2 µg/mL.

For `CN(C)CCCN1c2ccccc2Sc2ccc(Cl)cc21` [CHLORPROMAZINE], the MIC [7] was 4 µg/mL (≈ 12.5 µM).

For `CC(C)/N=c1\cc2n(-c3ccc(Cl)cc3)c3ccccc3nc-2cc1Nc1ccc(Cl)cc1` [CLOFAZIMINE], the MIC [8] was 0.1 µg/mL (≈ 0.211 µM), the Activity [9] was “inactive” and the MIC [7] was 0.025 µg/mL (≈ 0.0528 µM). For the same molecule, the Activity [10] was 15%.

In the case of `CN(C)C(=O)/N=N/C(=O)N(C)C` [DIAMIDE], the “inhibition zone (IZ)” value [1] is reported as 30 mm, the Activity [11] is reported as 35% and the Activity [12] is reported as “inactive”. For the same molecule, the “inhibition zone (IZ)” value [2] was 0 mm.

Work on `Clc1ccc(COC(Cn2ccnc2)c2ccc(Cl)cc2Cl)cc1` (configuration not stated) [ECONAZOLE] yielded an MIC [8] of 6.4 µg/mL (≈ 16.8 µM) and an MIC [7] of 1.6 µg/mL (≈ 4.19 µM).

Work on `CC[C@@H](CO)NCCN[C@@H](CC)CO` [ETHAMBUTOL] yielded an MIC [5] of 2 µg/mL.

For `CC1=CC(=O)c2ccccc2C1=O` [MENADIONE], the “inhibition zone (IZ)” value [13] was 20 mm, the “inhibition zone (IZ)” value [14] was 16 mm and the “fold change (FC)” value [15] was 3.5. For the same molecule, the “fold change (FC)” value [16] was 1.3.

`Cc1c(C)n2c(CBr)c(C)c(=O)n2c1=O` [MONOBROMOBIMANE] showed an MIC [5] of 125 µM and an MIC [17] of 500 µM (≈ 136 µg/mL).

For `CO[C@@H]1[C@@H](OC(N)=O)[C@@H](O)[C@H](Oc2ccc3c(O)c(NC(=O)c4ccc(O)c(CC=C(C)C)c4)c(=O)oc3c2C)OC1(C)C` [NOVOBIOCIN], the MIC [3] was 1 µg/mL, the MIC [18] was 1 µg/mL and the MIC [19] was 0.5 µg/mL. For the same molecule, the MIC [20] was 8 µg/mL, the MIC [4] was 16 µg/mL (≈ 26.1 µM) and the MIC [5] was 2 µg/mL. It also gave an MIC [21] of 8 µg/mL and an MIC [6] of 4 µg/mL.

For `O=[N+]([O-])c1cn2c(n1)OC[C@@H](OCc1ccc(OC(F)(F)F)cc1)C2` [PRETOMANID], the MIC [4] was 0.25 µg/mL (≈ 0.696 µM) and the MIC [5] was 0.125 µg/mL.

Work on `COC(=O)[C@H]1[C@H]2C[C@@H]3c4[nH]c5cc(OC)ccc5c4CCN3C[C@H]2C[C@@H](OC(=O)c2cc(OC)c(OC)c(OC)c2)[C@@H]1OC` [RESERPINE] yielded an MIC [4] of 2 µg/mL (≈ 3.29 µM) and an MIC [5] of 2 µg/mL.

`CO[C@H]1/C=C/O[C@@]2(C)Oc3c(C)c(O)c4c(O)c(c(/C=N/N5CCN(C)CC5)c(O)c4c3C2=O)NC(=O)/C(C)=C\C=C\[C@H](C)[C@H](O)[C@@H](C)[C@@H](O)[C@@H](C)[C@H](OC(C)=O)[C@@H]1C` [RIFAMPIN] showed an MIC [3] of 0.0002 µg/mL, an MIC [18] of 0.0004 µg/mL and an MIC [19] of 0.0002 µg/mL. For the same molecule, the MIC [20] was 0.0016 µg/mL, the MIC [4] was 0.0032 µg/mL (≈ 0.00389 µM) and the MIC [5] was 0.0004 µg/mL. The MIC [21] was 0.0016 µg/mL and the MIC [6] was 0.0008 µg/mL.

In the case of `Oc1cc(Cl)ccc1Oc1ccc(Cl)cc1Cl` [TRICLOSAN], the MIC [7] is reported as 8 µg/mL (≈ 27.6 µM).

With `CC(C)[C@@H]1NC(=O)[C@H](C)OC(=O)[C@@H](C(C)C)NC(=O)[C@@H](C(C)C)OC(=O)[C@H](C(C)C)NC(=O)[C@H](C)OC(=O)[C@@H](C(C)C)NC(=O)[C@@H](C(C)C)OC(=O)[C@H](C(C)C)NC(=O)[C@H](C)OC(=O)[C@@H](C(C)C)NC(=O)[C@@H](C(C)C)OC1=O` [VALINOMYCIN] the MIC [4] was 0.4 µg/mL (≈ 0.36 µM) and the MIC [5] was 0.2 µg/mL.

In the case of `CN[C@H](CC(C)C)C(=O)N[C@H]1C(=O)N[C@@H](CC(N)=O)C(=O)N[C@H]2C(=O)N[C@H]3C(=O)N[C@H](C(=O)N[C@H](C(=O)O)c4cc(O)cc(O)c4-c4cc3ccc4O)[C@H](O)c3ccc(c(Cl)c3)Oc3cc2cc(c3O[C@@H]2O[C@H](CO)[C@@H](O)[C@H](O)[C@H]2O[C@H]2C[C@](C)(N)[C@H](O)[C@H](C)O2)Oc2ccc(cc2Cl)[C@H]1O` [VANCOMYCIN], the MIC [3] is reported as 0.25 µg/mL, the MIC [20] is reported as 4 µg/mL and the MIC [4] is reported as 4 µg/mL (≈ 2.76 µM). It also gave an MIC [5] of 0.25 µg/mL.
